Results published in ChEMBL document CHEMBL1126194, “Synthesis and functional evaluation of a peptide derivative of 1-beta-D-arabinofuranosylcytosine” (J Med Chem, 1992).

Columns and labels:
[1] = Half life in human plasma; assay type: ADME
Method in brief: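 Compound ([…]) incubated in 1 mL fresh human plasma at 37 °C against a buffer reference; hydrolysis followed by change in absorption at 325 nm (ϵ 1.55). Initial concentration about 2 × 10^-4 M; apparent first-order kinetics, with the pseudo-first-order rate constant given by k = 0.693/t1/2.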

L1210 [2] = experiment: Inhibition of L1210 lymphoid leukemia cells 24 hr after administration (length of preincubation=0 hr); assay type: functional, cell-based; settings: Mus musculus
Method in brief: (§1)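 L1210 cells (2×10^4/well) exposed continuously to serially diluted compound in Fischer's medium with 10% horse serum for up to 72 h. Viable cells were counted by Trypan blue exclusion at 24, 48 and 72 h. IC50 is the concentration giving 50% growth inhibition, estimated from response curves of three separate experiments.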

L1210 [3] = experiment: Inhibition of L1210 lymphoid leukemia cells 48 hr after administration (length of preincubation=0 hr); assay type: functional, cell-based; settings: Mus musculus; method in brief: as §1
L1210 [4] = experiment: Inhibition of L1210 lymphoid leukemia cells 72 hr after administration (length of preincubation=0 hr); assay type: functional, cell-based; settings: Mus musculus; method in brief: as §1

SMILES	half-life [1]	IC50 (L1210 [2])	IC50 (L1210 [3])	IC50 (L1210 [4])
CC(C)C[C@H](NC(=O)[C@H](N)C(C)C)C(=O)N[C@@H](CCCCN)C(=O)N(C)c1ccn([C@@H]2O[C@H](CO)[C@@H](O)[C@@H]2O)c(=O)n1.N=C(N)c1ccc(CS(=O)(=O)F)cc1	330 min	1000 nM	5 nM	10 nM
Nc1ccn([C@@H]2O[C@H](CO)[C@@H](O)[C@@H]2O)c(=O)n1 [CYTARABINE]	–	100 nM	10 nM	10 nM
